Runt-CBFb FRET = Runt domain-CBFb interaction inhibition; inhibition, % at 20 µM; 220,000 tested, 0.46% active; Q01196+Q13951; Cerulean-Runt/Venus-CBFb FRET ratio 530/480, 1 h; AID 1496;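 active means inhibition over about 50% at 20 µM in the single-dose screen, limit read from the data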
Target sequence (Q01196 whole entry, looked up, the tested form may be a part): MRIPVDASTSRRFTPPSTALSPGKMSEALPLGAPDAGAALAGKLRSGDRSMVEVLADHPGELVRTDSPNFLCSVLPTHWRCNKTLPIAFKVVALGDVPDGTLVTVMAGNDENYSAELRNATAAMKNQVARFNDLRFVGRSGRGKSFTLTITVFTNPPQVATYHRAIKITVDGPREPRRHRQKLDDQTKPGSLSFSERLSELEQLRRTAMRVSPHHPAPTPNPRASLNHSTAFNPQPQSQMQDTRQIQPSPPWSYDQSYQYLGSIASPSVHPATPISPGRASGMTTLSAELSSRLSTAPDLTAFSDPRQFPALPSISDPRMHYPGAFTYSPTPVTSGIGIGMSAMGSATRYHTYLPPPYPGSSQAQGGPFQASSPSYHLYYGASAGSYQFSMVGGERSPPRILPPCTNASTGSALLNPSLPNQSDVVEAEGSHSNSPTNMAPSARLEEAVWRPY
Target sequence (Q13951 whole entry, looked up, the tested form may be a part): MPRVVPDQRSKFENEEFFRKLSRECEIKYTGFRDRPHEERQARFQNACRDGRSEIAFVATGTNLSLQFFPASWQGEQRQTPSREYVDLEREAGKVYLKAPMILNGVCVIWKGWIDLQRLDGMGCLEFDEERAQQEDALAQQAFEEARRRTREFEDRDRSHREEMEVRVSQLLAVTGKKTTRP
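Assay system: Cerulean-tagged RUNX1 Runt domain (FRET donor) fusion protein / Amount: 100 nM each of Venus-CBFb and Cerulean-Runt domain / Medium: Tris buffer pH 7.5 with salts and BSA / Also added: Venus-CBFb 100 nM / Schedule: 1 h complex formation plus 1 h compound treatment, room temperature / Signal: FRET fluorescence / Read-out: loss of energy transfer signal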
RanGTP-Imp inh = disruptors of Ran-importin-beta complex formation – biochemical, FRET, CFP-Ran, YFP-importin-beta, homogeneous, primary screen | cell-free CFP-Ran/YFP-importin-beta FRET ratio | inhibition, % (no concentration beside the values) | 300,000 tested, 1.1% active;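 active means more than half of the replicate wells show a fall in the fluorescence ratio signal beyond about 16%, limit read from the data, passing the limit was not always enough; inconclusive means exactly half of the replicate wells pass the set limit; inactive means fewer than half of replicates pass the limit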
Runt-SMMHC FRET = inhibitors of human RUNX1 Runt domain binding to CBFb-SMMHC; Q01196+Q13951; Cerulean-Runt/Venus-CBFb-SMMHC FRET ratio 530/480, 1 h; inhibition, % at 20 µM; 220,000 tested, 0.74% active; AID 1434;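 active means mean inhibition across duplicate retests at 20 µM reaching about 50%, limit read from the data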;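 further: inhibitors lower the FRET ratio by blocking Runt binding to CBFb-SMMHC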
VIM-2 inh = inhibitors of Pseudomonas aeruginosa VIM-2 metallo-beta-lactamase. purified VIM-2, nitrocefin hydrolysis, epi-absorbance fluorescence. inhibition, % at 5.6 µM. 290,000 tested, 0.89% active. AID 1527;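 active means inhibition above the mean of all tested compounds plus 3 SD, cutoff set per screening run, cut at about 7.5% in these data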;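 further: red hydrolysis product quenches plate fluorescence so inhibitors raise well fluorescence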
IMP-1 inh = inhibitors of Pseudomonas aeruginosa IMP-1 metallo-beta-lactamase. purified IMP-1, nitrocefin hydrolysis, epi-absorbance fluorescence. inhibition, % at 5.6 µM. 290,000 tested, 0.45% active. AID 1556;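 active means inhibition above the mean plus 3 SD of all compounds in the same screening run, cut at about 4.5% in these data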
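System: purified IMP-1; amount: IMP-1 0.2 nM before substrate addition; compound: single dose, 5.6 µM; times: 25 °C, 15 min preincubation, 25 min reaction; signal: Epi-absorbance via hydrolysed-nitrocefin quenching of white-plate fluorescence, 480/530 nm, EDTA stop; benchmarks: DMSO with and without IMP-1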
Hits are given with their value; – = inactive; ? = inconclusive; · = not tested or not shown. In the library only some 2.6% were active in any assay of this set; here they are far more common.

SMILES | Runt-CBFb FRET | RanGTP-Imp inh | Runt-SMMHC FRET | VIM-2 inh | IMP-1 inh
COc1ccc(Nc2cc(C)nc3c(C)cccc23)cc1OC | · | – | · | 10 | –
CC(C)C(=O)NC(=S)Nc1ccccc1C(=O)Nc1ccccc1 | – | – | – | – | 19.0
Cn1c2ccccc2c(=O)c2cc(C#Cc3ccc(N)cc3)ccc21 | · | 50.3 | · | – | –
Cc1ccc[n+](CC(=O)Nc2ccc(Cl)c([N+](=O)[O-])c2)c1 | · | – | · | 8.9 | –
O=S(=O)(c1cccc(F)c1)N1CCCN(c2ccc(C(F)(F)F)cn2)CC1 | – | – | – | – | –
CC(=O)c1sc(NCc2ccccc2)nc1C | · | – | · | – | 28
CCS(=O)(=O)Nc1ccc(-c2nc3cccnc3s2)cc1 | – | – | 74.5 | – | –
Cc1ccc(-n2nc3c(c2NC(=O)C(C)(C)C)CS(=O)(=O)C3)cc1 | · | – | · | – | –
O=C(C1=NN[C@@H]2C(=O)N(c3cccc(F)c3)C(=O)[C@H]12)C(c1ccccc1)c1ccccc1 | – | – | – | – | 5.2
COc1cccc(OC)c1C(=O)NC(=O)Oc1c(F)cccc1F | · | – | · | – | –
COc1ccccc1C(=O)Nc1c2c(nn1-c1ccc(Cl)cc1)CS(=O)(=O)C2 | · | – | · | – | 10
Cc1cc(=O)oc2c3c(cc(OCC(=O)N[C@@H](C)C(=O)O)c12)OC(C)(C)CC3 | · | – | · | 8.5 | –
Cc1sc2nc(-c3cccs3)oc(=O)c2c1C | · | 32 | · | – | –
CCCc1cc(=O)oc2cc(OCC(=O)NCC(O)c3ccccc3)ccc12 (stereo not drawn) | · | – | · | – | 42.2
COC(=O)CC(=O)CSc1nc2c(cc1C#N)CCCCC2 | – | – | – | – | –
COc1ccc(-n2c(NC(=O)c3ccc(Br)o3)c(C#N)c3nc4ccccc4nc32)cc1 | 88 | 155 | – | – | –
COc1ccc(-c2cc(C(=O)Nc3ccc(Br)cc3)no2)cc1 | · | – | · | – | 20.2
Nc1c(C(=O)NCCN2CCOCC2)c2nc3ccccc3nc2n1-c1ccc2c(c1)OCO2 | – | – | – | – | –
CC(C)N1CCc2c(sc(NC(=O)c3ccco3)c2C(N)=O)C1 | · | 101.2 | · | – | –
CCCCOc1ccccc1C1C(C(=O)OC)=CN(CC)C=C1C(=O)OC | – | 107.5 | – | – | –
CC1CCN(c2ccccc2NC(=S)NC(=O)C(C)(C)C)CC1 | – | – | – | – | 6.3
Cc1ccc(Cn2cc(CCC(=O)O)c3ccccc32)cc1 | · | – | · | – | 13
CCCc1cc(=O)oc2c(CN(CC)CC)c(O)c(Cl)cc12 | 90.9 | 24.0 | 128.7 | – | –
COCCNC(=O)c1cc2c(=O)n3cccc(C)c3nc2n1C | – | – | – | · | ·
NC(=S)c1cc2cc(Br)ccc2oc1=O | · | – | – | – | –
SMILES | Runt-CBFb FRET | RanGTP-Imp inh | Runt-SMMHC FRET | VIM-2 inh | IMP-1 inh
FC(F)(F)c1ccc(Cl)c(-n2c(-c3cc(C4CC4)[nH]n3)n[nH]c2=S)c1 | – | – | – | – | –
CCOC(=O)C1CCN(C(=O)CCCn2nc(CC)n3c(cc4occc43)c2=O)CC1 | · | – | · | – | –
Cn1c2ccccc2c(=O)c2ccc(C#CC3(O)CCCCC3)cc21 | · | 164.6 | · | – | –
CCOC(=O)C1=C(O)/C(=C/c2cn(CC(=O)N3CCCC3)c3ccccc23)SC1=Nc1ccccc1 | – | – | 82.8 | – | –
CCOC(=O)c1c(-c2cccs2)csc1NC(=O)C(C)(C)C | 110 | – | – | – | –
CN(C)CCCNC(=O)c1cc(C(=O)c2cccc(Cl)c2Cl)c[nH]1 | · | – | · | – | –
CCOC(=O)c1c(C)oc2c1c(C(c1cccnc1)N1CCOCC1)c(O)c1ccccc12 (stereo not drawn) | – | – | – | – | –
CCCc1c(C)c(C#N)c2nc3ccccc3n2c1NCCCN1CCOCC1 | – | – | 53.7 | – | –
Cn1cc(Br)c(C(=O)NC2CCCCCC2)n1 | · | – | · | – | –
CCN(CC)S(=O)(=O)c1cccc(C(=O)N/N=C2\CCCC(=O)C2)c1 | – | – | – | – | 5.8
CCOC(=O)[C@@H]1[C@H]2COc3cc(OC)ccc3[C@@H]2N2C(=O)N(c3ccc(Cl)cc3)C(=O)[C@@]12C | · | – | · | – | –
CCOc1ccccc1N(CC(=O)OC)S(C)(=O)=O | – | – | – | – | 4.9
Cc1ccc(-c2onc3ccc(C=O)cc23)cc1 | – | 23.5 | – | – | –
O=[N+]([O-])c1ccc(O)c(-c2cc(C(F)(F)F)nc(-c3ccccc3)n2)c1 | · | – | · | – | –
N=c1c(C(=O)NCC2CCCO2)cc2c(=O)n3ccccc3nc2n1Cc1ccc(Cl)cc1 (stereo not drawn) | · | 180 | · | 9.9 | –
CC1CCc2c(nc3sc4c(c3c2N)CCCC4)C1 (stereo not drawn) | – | ? | – | 8.1 | –
CCC[C@H](CN[C@@H](CNC)[C@H](C)O)NCCc1ccc(OC)cc1 | · | – | · | – | –
COc1ccc(N(C)C(=O)C2CCCN2S(=O)(=O)c2cccc3nsnc23)cc1 (stereo not drawn) | · | – | · | – | –
CC(OC(=O)/C=C/c1ccc2ccccc2n1)C(=O)NCc1ccccc1 (stereo not drawn) | · | – | · | · | ·
COCCN1CCN(C(=O)C2CCC(=O)N(Cc3cccc(C(F)(F)F)c3)C2)CC1 (stereo not drawn) | · | – | · | – | –
O=C(Nc1ccc(S(=O)(=O)N2CCOCC2)cc1)c1c(F)cccc1F | · | – | · | – | –
Nc1c(/C=C2/C=CC(=O)C(O)=C2)c(=O)nc2sc(CC(=O)N3CCCC3)nn12 | · | – | · | – | –
CCOC(=O)C1(Cc2cccc(Cl)c2)CCCN(C(=O)c2cnn(CC)c2)C1 (stereo not drawn) | · | – | · | – | –
CCS(=O)(=O)N1Cc2ccccc2CC1C(=O)Nc1ccc(F)cc1 (stereo not drawn) | – | – | 80.2 | – | –
O=C(Nc1cccc(-c2cscn2)c1)C1CCN(Cc2ccccn2)CC1 | · | – | · | – | –
SMILES | Runt-CBFb FRET | RanGTP-Imp inh | Runt-SMMHC FRET | VIM-2 inh | IMP-1 inh
COC(=O)c1ccc(NC(=O)CCC(=O)c2ccc(F)cc2)cc1 | · | – | · | – | –
O=C1C=C(NCc2ccccc2)CCC1 | – | ? | – | – | –
CC1=CC(C#N)(C#N)C(C#N)(C#N)C(c2ccccc2)N1 (stereo not drawn) | – | – | – | – | –
Clc1ccccc1Nc1nnc(-c2ccncc2)s1 | – | – | – | – | –
COc1ccc(-c2nnc(S/C(=C/c3ccc(Cl)cc3)C(=O)O)o2)cc1 | – | ? | – | – | –
CCOC(=O)N1CCN(C(=O)c2cc(COc3ccc4ncccc4c3)on2)CC1 | – | – | – | – | –
O=C(Nc1cccc(C(F)(F)F)c1)c1cc2c(s1)-c1ccccc1OC2 | – | 41 | 87 | – | –
CC(C)n1c(-c2ccccc2F)n[nH]c1=S | – | – | – | – | 5.0
COC(C(=O)N/N=C(\C)c1ccc(C(C)(C)C)cc1)c1ccccc1 (stereo not drawn) | · | – | · | – | –
COc1ccccc1N=C1SCC(=O)N1Cc1ccco1 | – | – | – | – | –

Source: PubChem (several laboratories)
